Results from the M2OR odorant receptor database.
Positions count from the first letter of the chain named.

molecular target: T1, OR5L1 (Homo sapiens) (UniProt Q8NGL2); conditions: stereoisomer not certain
T1 sequence (whole entry): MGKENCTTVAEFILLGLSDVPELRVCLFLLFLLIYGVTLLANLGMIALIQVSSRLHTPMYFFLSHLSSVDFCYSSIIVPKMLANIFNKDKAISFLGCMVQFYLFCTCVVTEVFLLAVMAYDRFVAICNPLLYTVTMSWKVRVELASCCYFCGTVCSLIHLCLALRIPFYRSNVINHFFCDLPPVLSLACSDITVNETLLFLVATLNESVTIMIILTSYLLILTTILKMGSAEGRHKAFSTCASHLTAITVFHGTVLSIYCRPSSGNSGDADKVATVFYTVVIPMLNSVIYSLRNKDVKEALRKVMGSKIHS
How it was run: (§1)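 Assay methods differ from source to source, frequently being transient luciferase assays in mammalian cell lines. For each receptor–molecule pair, the label responsive (active) applies when the original authors judged the measured signal statistically different from baseline, and non-responsive (inactive) applies otherwise.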

Odorant receptor agonist call, inactive:
CC(=O)c1c(C)c([N+](=O)[O-])c(C(C)(C)C)c([N+](=O)[O-])c1C, CCC(S)C(C)CO (stereo unspecified), CC1=C(O)C(=O)C(C)O1 (stereo unspecified), CC1CCCCCCCCCCCCC(=O)C1 (stereo unspecified), CC1=C(O)C(=O)OC1C (stereo unspecified), CCCCCC(=O)C(C)C(C)=O (stereo unspecified), CCC1OC(=O)C(O)=C1C (stereo unspecified), CCCC(S)CCOC(C)=O (stereo unspecified), CCCCCCC=CCCC=O, CCCCC(S)C(C)CO (stereo unspecified), Cc1cnc(C)c(C)n1, CCCCCC(S)C(C)CO (stereo unspecified), CC1=NC(C)C(C)S1 (stereo unspecified), CC(CO)CS (stereo unspecified), CCC1OC(C)=C(O)C1=O (stereo unspecified)

molecular target: T2, OR5L2 (Homo sapiens) (UniProt Q8NGL0); conditions: stereoisomer not certain
T2 sequence (whole entry): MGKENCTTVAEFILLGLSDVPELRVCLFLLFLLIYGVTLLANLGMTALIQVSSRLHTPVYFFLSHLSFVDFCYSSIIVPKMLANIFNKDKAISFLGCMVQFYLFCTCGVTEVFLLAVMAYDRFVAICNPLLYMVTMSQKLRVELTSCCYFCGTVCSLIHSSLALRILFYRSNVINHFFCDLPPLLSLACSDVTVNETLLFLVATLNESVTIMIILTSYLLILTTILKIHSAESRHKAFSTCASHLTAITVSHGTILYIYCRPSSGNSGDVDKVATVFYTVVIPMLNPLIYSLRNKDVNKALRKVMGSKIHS
How it was run: as §1

Odorant receptor agonist call, inactive:
CCC(S)C(C)CO (stereo unspecified), CC1=C(O)C(=O)C(C)O1 (stereo unspecified), CC1=C(O)C(=O)OC1C (stereo unspecified), CCCCCC(=O)C(C)C(C)=O (stereo unspecified), CCC1OC(=O)C(O)=C1C (stereo unspecified), CCCC(S)CCOC(C)=O (stereo unspecified), CCCCCCC=CCCC=O, CCCCC(S)C(C)CO (stereo unspecified), Cc1cnc(C)c(C)n1, CCCCCC(S)C(C)CO (stereo unspecified), CC1=NC(C)C(C)S1 (stereo unspecified), CC(CO)CS (stereo unspecified), CCC1OC(C)=C(O)C1=O (stereo unspecified)

molecular target: T3, OR5M1 (Homo sapiens) (UniProt Q8NGP8); conditions: stereoisomer not certain
T3 sequence (whole entry): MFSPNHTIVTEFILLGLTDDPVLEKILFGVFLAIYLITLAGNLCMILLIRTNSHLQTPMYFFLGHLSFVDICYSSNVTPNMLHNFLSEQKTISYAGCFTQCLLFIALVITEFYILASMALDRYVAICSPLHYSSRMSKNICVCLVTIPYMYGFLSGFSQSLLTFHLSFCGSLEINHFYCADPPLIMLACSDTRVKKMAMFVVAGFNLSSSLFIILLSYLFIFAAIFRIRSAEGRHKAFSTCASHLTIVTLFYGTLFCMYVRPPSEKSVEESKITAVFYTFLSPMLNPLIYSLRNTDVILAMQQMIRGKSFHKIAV
How it was run: as §1

Odorant receptor agonist call, inactive:
CC(=O)c1c(C)c([N+](=O)[O-])c(C(C)(C)C)c([N+](=O)[O-])c1C, CCC(S)C(C)CO (stereo unspecified), CC1=C(O)C(=O)C(C)O1 (stereo unspecified), CC1CCCCCCCCCCCCC(=O)C1 (stereo unspecified), CC1=C(O)C(=O)OC1C (stereo unspecified), CCCCCC(=O)C(C)C(C)=O (stereo unspecified), CCC1OC(=O)C(O)=C1C (stereo unspecified), CCCC(S)CCOC(C)=O (stereo unspecified), CCCCCCC=CCCC=O, CCCCC(S)C(C)CO (stereo unspecified), Cc1cnc(C)c(C)n1, CCCCCC(S)C(C)CO (stereo unspecified), CC1=NC(C)C(C)S1 (stereo unspecified), CC(CO)CS (stereo unspecified), CCC1OC(C)=C(O)C1=O (stereo unspecified)

system: T4, OR5M1 T295R M301I; conditions: stereoisomer not certain
T4 sequence (whole entry): T3 sequence (whole entry) with T295R, M301I
How it was run: as §1

Odorant receptor agonist call, inactive:
CC1=C(O)C(=O)C(C)O1 (stereo unspecified), CC1=C(O)C(=O)OC1C (stereo unspecified), CCC1OC(=O)C(O)=C1C (stereo unspecified), CCCC(S)CCOC(C)=O (stereo unspecified), CCCCCCC=CCCC=O, Cc1cnc(C)c(C)n1, CC1=NC(C)C(C)S1 (stereo unspecified), CCC1OC(C)=C(O)C1=O (stereo unspecified)
